Bioassay records as filed in PubChem BioAssay.
Compounds with a hit are over-represented: about 1.8% of the library has one in this group of screens.
RanGTP-Imp inh: inhibitors of RanGTP-importin-beta interaction, primary screen, biochemical, FRET, CFP-Ran, YFP-importin-beta, homogeneous; cell-free CFP-Ran/YFP-importin-beta FRET ratio; inhibition, % (concentration not given with the values); 300,000 compounds, 1.1% hits; AID 2216;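 active = more than half of the replicate wells show a fall in the fluorescence ratio signal beyond about 16%, limit read from the data, passing the limit was not always enough; inconclusive = exactly half of the replicate wells pass the set limit; inactive = fewer than half of replicates pass the limit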;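 note: 0% = DMSO wells and 100% = Ran loaded with GDP instead of GTP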
Runt-SMMHC FRET: blocks binding of human RUNX1 Runt domain to CBFb-SMMHC; Q01196+Q13951; Cerulean-Runt/Venus-CBFb-SMMHC FRET ratio 530/480, 1 h; inhibition, % at 20 µM; 220,000 compounds, 0.74% hits;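 active = mean inhibition across duplicate retests at 20 µM reaching about 50%, limit read from the data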;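 note: 0% = DMSO wells and 100% = wells with excess untagged CBFb-SMMHC; inhibitors lower the FRET ratio by blocking Runt binding to CBFb-SMMHC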
Target sequence (Q01196 whole entry, looked up, the tested form may be a part): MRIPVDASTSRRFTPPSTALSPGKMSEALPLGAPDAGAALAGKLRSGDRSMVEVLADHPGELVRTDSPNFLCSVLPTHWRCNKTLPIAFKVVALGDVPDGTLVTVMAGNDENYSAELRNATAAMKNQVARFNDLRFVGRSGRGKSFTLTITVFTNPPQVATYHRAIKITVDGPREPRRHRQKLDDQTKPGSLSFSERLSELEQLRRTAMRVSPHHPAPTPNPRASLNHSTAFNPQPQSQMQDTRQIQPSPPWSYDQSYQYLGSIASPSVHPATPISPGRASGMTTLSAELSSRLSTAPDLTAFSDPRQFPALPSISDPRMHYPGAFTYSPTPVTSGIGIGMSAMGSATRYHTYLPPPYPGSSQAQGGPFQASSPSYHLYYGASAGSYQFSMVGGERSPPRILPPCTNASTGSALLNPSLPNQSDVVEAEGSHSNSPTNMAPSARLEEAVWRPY
Target sequence (Q13951 whole entry, looked up, the tested form may be a part): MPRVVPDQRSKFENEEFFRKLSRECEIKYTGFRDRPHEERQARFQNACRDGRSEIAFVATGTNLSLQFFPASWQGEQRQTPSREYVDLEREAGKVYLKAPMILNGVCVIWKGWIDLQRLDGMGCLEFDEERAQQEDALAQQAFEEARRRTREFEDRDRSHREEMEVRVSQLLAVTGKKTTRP
Runt-CBFb FRET: inhibitors of human RUNX1 Runt domain binding to CBFb. AID 1496. 220,000 compounds, 0.46% hits. Q01196+Q13951. Cerulean-Runt/Venus-CBFb FRET ratio 530/480, 1 h. inhibition, % at 20 µM;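 active = inhibition over about 50% at 20 µM in the single-dose screen, limit read from the data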;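 note: 0% = DMSO wells and 100% = excess unlabeled CBFb competitor control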
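Measured by: fluorescence energy transfer, 422 nm excitation, 530/480 nm emission; Assay system: Cerulean-Runt domain; Medium: Tris pH 7.5 buffer with BSA; Measure: loss of energy transfer signal; Controls: 5 µM unlabeled CBFb as full-inhibition high control; Incubation: protein complex preformed 1 h, compound exposure 1 h, room temperature, dark.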
Platelet DG rel: platelet dense granule release activity | inhibition, %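 (compounds screened at 7.5 µM in platelet-rich plasma)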 | 300,000 compounds, 0.22% hits | human platelet-rich plasma, SFLLRN dense granule ATP release, luminescence;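 active = mean replicate score, as percent of positive control, at or above 50; inconclusive = mean below 50 but at least one replicate at or above 50; inactive = mean and every replicate below 50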
Rce1 inh: inhibitors of yeast Ras-converting enzyme; 290,000 compounds, 0.27% hits; yeast membranes, quenched prenylated peptide cleavage fluorescence; calls only; Q03530;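 active = fall in fluorescence gain of 50% or more versus controls, with final raw signal at or below 3038400; inconclusive = same 50% fall but final raw signal above 3038400; inactive = fall in fluorescence gain under 50%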;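 note: plate controls were neutral control wells for no effect and wells lacking membranes for full effect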
Numbers without * were called inactive; i = inactive; ? = inconclusive; nt = no result shown; + = active, no number.

SMILES	RanGTP-Imp inh	Runt-SMMHC FRET	Runt-CBFb FRET	Platelet DG rel	Rce1 inh
CCN(CC)c1ccc(/C=C(\C#N)c2ccccn2)cc1	45*	-45	-21	9	i
COc1ccc(N2CCN(c3ncnc4c3[nH]c3ccccc34)CC2)cc1	19*	-2	-2	3	i
O=C(NNc1cc(N2CCOCC2)nc(N2CCOCC2)n1)c1ccc([N+](=O)[O-])cc1	63*	3	3	4	i
N/C(=N\OC(=O)c1ccc(Cl)cc1)c1[nH]ncc1Br	0	-3	4	52*	i
CCN1CCN(Cc2c(O)ccc3c(=O)c(-c4ccccc4OC)coc23)CC1	1	-3	1	1	+
O=C(N/N=C/C1CC=CCC1)c1cc2ccccc2cc1O (stereo not given)	-10	-162	-47	9	i
Cc1cccc(NC(=O)NCCN2CCN(c3ccccc3)CC2)c1C	-2	nt	nt	1	i
COc1cc(/C=N/NC(N)=O)ccc1OCC(=O)Nc1ccc(C)c(C)c1	?	0	-2	56*	i
CCc1cc(=O)oc2cc(C)cc(OC(C)C(=O)NCCCN3CCCC3=O)c12 (stereo not given)	7	nt	nt	-2	i
C=CCOc1ccc(/C=C(\C#N)C(=O)Nc2ccccn2)cc1	17*	nt	nt	3	i
Cc1ccc(C(=O)N2CCC(N3CCC(C(=O)N4CCOCC4)CC3)CC2)cc1C	0	nt	nt	2	i
COC(=O)C1=CN(C2CC2)C=C(C(=O)OC)C1c1ccccc1OC	32*	38	105*	-1	i
O=C(Nc1cccc(C(F)(F)F)c1)C1CCN(S(=O)(=O)c2ccc(N3CCCC3=O)cc2)CC1	-5	nt	nt	-9	i
Cc1ccc(S(=O)(=O)N(C)c2ccc(C(=O)NCc3ccccc3F)cc2)cc1	2	nt	nt	0	i
C#CCOc1c(Cl)cc(C2C3=C(CCCC3=O)N(CC(=O)O)C3=C2C(=O)CCC3)cc1OC	127*	nt	nt	-2	i
COc1ccc2nc3ccccc3nc2c1	38*	86*	1	8	i
COC(=O)C1=CN(Cc2ccc(OC)c(OC)c2)C=C(C(=O)OC)C1c1cccc(OC)c1OC	73*	nt	nt	6	i
CCCn1c(O)c(N=NC(=O)CNC(=O)/C=C/c2ccc(OC)cc2)c2ccccc21	2	nt	nt	-1	i
Cc1noc(C)c1Cc1ccc(O)cc1	3	0	0	-4	i
O=c1c(Cl)c(N2CCCCC2)cnn1-c1nc2ccccc2[nH]1	0	1	-1	27	i
Cc1ccc2nc(NCCCN3CCOCC3)c(C=NCCCN3CCOCC3)c(=O)n2c1	39*	66*	76*	3	i
CC(O)(CC(=O)O)CC(=O)O	-1	nt	nt	0	i
CC(/C=N/NC(=O)c1ccc2nc(C)[nH]c2c1)=C\c1ccccc1	-3	1	-2	-2	i
O=C(O)c1ccccc1NS(=O)(=O)c1cccc(-n2sc3ccccc3c2=O)c1	4	nt	nt	-9	i
O=S(=O)(Cc1ccc(Cl)cc1)N1CCN(Cc2ccc3c(c2)OCO3)CC1	6	-1	0	3	i
SMILES	RanGTP-Imp inh	Runt-SMMHC FRET	Runt-CBFb FRET	Platelet DG rel	Rce1 inh
COc1cccc(-c2nc(C#N)c(N3CCN(C(=O)c4ccco4)CC3)o2)c1	-4	nt	nt	-9	+
c1ccc2c(c1)[nH]c1ccccc12	-3	nt	nt	1	i
Nc1nc2n[nH]nc2c(=O)[nH]1	5	nt	nt	-6	+
COc1ccc(CCNC(=O)c2cc(-c3ccncc3)nc3c(Cl)cccc23)cc1OC	4	4	-8	0	i
COC(=O)c1sccc1NC(=O)CSc1nnnn1-c1ccccc1C	0	-1	1	10	+
O=C(CNC(=O)N1CC(=O)Nc2ccccc21)NCCc1cccc(F)c1	1	nt	nt	-2	i
Cc1ccc(S(=O)(=O)c2cc(C#N)c(=O)[nH]c2N)cc1	-2	107*	19	5	i
CCc1nc2ccc(C(=O)N3CCN(c4ccc(Cl)cc4)CC3)cc2nc1CC	2	nt	nt	-5	i
CCN1CCc2c(sc(NC(=O)c3ccc(S(=O)(=O)N4CCCCCC4)cc3)c2C(=O)NC)C1	57*	nt	nt	6	i
C(=N\n1cnnc1)/c1ccc(N2CCOCC2)s1	10	70*	28	-1	i
COCCN1C=C(C(=O)OC)C(c2ccccc2Cl)C(C(=O)OC)=C1	58*	86*	64*	2	i
Cc1ccc(NC(=O)CSc2ncccn2)cc1F	96*	-1	1	4	i
CCc1nnc(NC(=O)CSc2nnc(-c3ccco3)n2CCOC)s1	-4	4	2	7	i
O=S(=O)(c1ccc(-c2csc(Nc3ccc(F)cc3)n2)cc1)N1CCCC1	5	3	2	-18	+
Cc1ccc(C)n1-c1cc(S(=O)(=O)N2CCOCC2)ccc1N1CCCC1	33*	-2	-2	-3	i
Nc1c(Cl)cc(-c2csc(N3CCCC3c3nc4cc(Cl)c(N5CCCCC5)cc4n3CCCO)n2)cc1Cl (stereo not given)	1	nt	nt	-1	i
CCOc1ccc(Nc2cc(C)nc(N3CCOCC3)n2)cc1	?	2	0	-1	i
O=C(O)C1C2C=CC(C3CC23)C1C(=O)N1CCc2ccccc21 (stereo not given)	0	0	1	7	i
COCCN(CCOC)Cc1c(O)ccc2c1O/C(=C\c1ccco1)C2=O	-57	nt	nt	0	i
CC1(C)N(OCc2ccccc2)C(=O)C(=O)N(OCc2ccccc2)C1(C)C	-3	3	-1	7	i
CC1(C)CC2CC(C)(CN2S(=O)(=O)c2ccc(N)cc2)C1 (stereo not given)	-1	2	1	-2	+
CCC(=O)Oc1ccc(-c2nc(-c3cccnc3)no2)cc1	3	-4	-5	81*	i
CC1=CN2C(=N)/C(=C\c3cn(CCCOc4ccccc4)c4ccccc34)C(=O)N=C2S1	-11	-142	-94	-6	i
Cc1ccc(N/C=C/C(=O)c2cccs2)cc1	1	-12	-2	52*	i
Cc1ccc(C(C)C)c(OCC(=O)NNC(=O)CC2OC(=O)c3ccccc32)c1 (stereo not given)	-4	nt	nt	-7	i
SMILES	RanGTP-Imp inh	Runt-SMMHC FRET	Runt-CBFb FRET	Platelet DG rel	Rce1 inh
CNC(=O)c1c(NC(=O)c2ccc(S(=O)(=O)N3CCCCC3C)cc2)sc2c1CCN(C)C2 (stereo not given)	50*	nt	nt	-1	i
COc1ccc(-c2oc3ccccc3c2C(=O)OCc2ccccc2OC)cc1	4	nt	nt	0	+
N#Cc1c(N)oc(-c2ccco2)c1-c1ccco1	-1	-2	0	-1	i
Cn1cc([N+](=O)[O-])c(C(=O)Nc2ccn(Cc3c(F)c(F)cc(F)c3F)n2)n1	0	-9	2	14	i
Cc1[nH]c2ccc(F)cc2c1CCN(Cc1cccnc1)C(=S)Nc1cccc(F)c1	4	2	-1	-7	i
Cc1cc(=O)[nH]c2nnc(-c3ccc(Br)cc3)n12	4	nt	nt	7	i
